XiGFP reactiv – reactivates the inactive X chromosome in mouse fibroblasts; activation, % at 7.58 µM; actives 0.055% (n = 360,000); XiGFP mouse fibroblasts, % GFP-positive cells imaging, 3 d; cells co-treated with 5-aza-dC sensitizer; scaled so ellipticine positive control = 100%; AID 743238;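 active = mean normalized replicate activation at least 10% and every replicate at or above 10%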;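 note: 0% = median of on-plate neutral control wells and 100% = ellipticine 6 µM median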
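System: 68-5-11 XiGFP fibroblast line; Timing: 3 days compound exposure; Compound dosing: one concentration, pinned; Benchmarks: positive control ellipticine, 6 µM final; Buffer or medium: DMEM containing 5-aza-dC.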
EWS-Fli inh – inhibitors of EWS/Fli oncoprotein transcriptional activity. A673 NR0B1-luciferase reporter, viability-normalised. inhibition, % at 12.6 µM. actives 0.67% (n = 350,000). AID 651661;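 active = mean inhibition of at least 50% after viability correction, with every replicate also passing that limit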;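 note: firefly luciferase signal divided by Alamar Blue viability fluorescence both relative to DMSO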
PAX8 inh HTS – inhibitors of PAX8 transcriptional activity in RMG-I cells. RMG-I TPO-luciferase reporter, SteadyGlo, 24 h. inhibition, % at 12.6 µM. actives 1.2% (n = 360,000);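 active = mean replicate inhibition at least 60% with every replicate also reaching 60%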;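 note: luciferase light reporting Pax8 driven TPO promoter activity; plate controls were median of neutral control wells for no effect and mitoxantrone controls for full effect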
MLL AF4-AF9 inh – inhibitors of human MLL-AF4/AF9 interaction | AlphaScreen, biotin-AF4 peptide binding to FLAG-AF9 | inhibition, % at 10 µM | actives 0.47% (n = 350,000) | AID 651704;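 active = every replicate reaching a set inhibition limit, whatever the replicate mean, cut at about 25% in these data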;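 note: 0% = plate neutral control median and 100% = total signal loss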
Target sequence (P42568 whole entry, looked up): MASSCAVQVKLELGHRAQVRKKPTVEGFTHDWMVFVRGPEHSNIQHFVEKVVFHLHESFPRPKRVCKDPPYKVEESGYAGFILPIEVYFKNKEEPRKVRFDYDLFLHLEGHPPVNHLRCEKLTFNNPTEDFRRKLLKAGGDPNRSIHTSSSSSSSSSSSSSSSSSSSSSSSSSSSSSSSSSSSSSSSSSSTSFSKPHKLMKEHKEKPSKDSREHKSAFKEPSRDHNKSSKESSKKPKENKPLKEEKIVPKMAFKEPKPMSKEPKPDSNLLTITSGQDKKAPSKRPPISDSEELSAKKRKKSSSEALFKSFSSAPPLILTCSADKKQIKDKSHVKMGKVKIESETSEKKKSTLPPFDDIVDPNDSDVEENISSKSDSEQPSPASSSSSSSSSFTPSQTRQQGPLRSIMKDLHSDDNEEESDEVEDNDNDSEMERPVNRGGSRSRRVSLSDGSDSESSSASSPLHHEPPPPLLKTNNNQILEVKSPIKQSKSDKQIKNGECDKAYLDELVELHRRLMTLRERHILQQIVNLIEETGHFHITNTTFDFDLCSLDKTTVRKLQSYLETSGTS
GSIS activator – primary screen for activators of insulin secretion dependent on glucose, INS-1E cells, GLuc reporter luminescence; actives 0.61% (n = 370,000); INS-1E GLuc reporter insulin secretion, 2-3 h; activation, % at 16.6 µM;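 active = lowest replicate activation of at least 40%, so every replicate reaches that level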;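 note: 0% = median of neutral control wells and 100% = median of IBMX positive control wells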
PGC1a acetyl inh – lowers PGC1a acetylation signal in U2OS cells. inhibition, % at 15.6 µM. AlphaScreen anti-acetyl-lysine; with virally co-expressed GCN5 acetyltransferase. actives 0.17% (n = 350,000);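 active = every replicate shows inhibition of at least 40%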;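 note: 0% = neutral control wells and 100% = positive control wells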
* = called active by the depositor. Shown are actives, neighbours in structure and some others; about 2.1% of the full set was active somewhere.

For CC(=O)Nc1ccc2c(c1)C(=O)N(C)[C@@H]1CC[C@@H](CC(=O)NCc3ccc(Cl)cc3)O[C@H]1CO2 the results were XiGFP reactiv 0, EWS-Fli inh 16, PAX8 inh HTS -17, MLL AF4-AF9 inh 0, GSIS activator 2 and PGC1a acetyl inh -1.
`C[C@H](CO)N1C[C@H](C)[C@H](CN(C)Cc2cccc(F)c2)Oc2ncc(C#CCc3ccccc3)cc2C1=O` gave XiGFP reactiv 0, EWS-Fli inh 12, MLL AF4-AF9 inh 3, GSIS activator -40 and PGC1a acetyl inh 4.
O=C(C[C@@H]1C[C@H]2c3cc(NC(=O)Nc4ccccc4F)ccc3O[C@H]2[C@@H](CO)O1)NCc1ccc2c(c1)OCO2 was read as XiGFP reactiv 0 and GSIS activator 11.
COc1ccc(S(=O)(=O)Nc2ccc3c(c2)C(=O)N([C@@H](C)CO)C[C@H](C)[C@H](CN(C)C)O3)cc1 was read as XiGFP reactiv -1, EWS-Fli inh -1, PAX8 inh HTS -5, MLL AF4-AF9 inh -4, GSIS activator 14 and PGC1a acetyl inh -1.
Screening CC(C)NC(=O)N(C)C[C@H]1Oc2ccc(NS(=O)(=O)c3cn(C)cn3)cc2CC(=O)N([C@@H](C)CO)C[C@@H]1C returned XiGFP reactiv 0, EWS-Fli inh -10, PAX8 inh HTS 6, MLL AF4-AF9 inh -2, GSIS activator 11 and PGC1a acetyl inh 6.
Cc1ccc(S(=O)(=O)N(C)C[C@@H]2OCCCC[C@@H](C)Oc3ccc(NS(=O)(=O)c4ccc(Cl)cc4)cc3C(=O)N([C@H](C)CO)C[C@H]2C)cc1 was read as XiGFP reactiv 0, EWS-Fli inh -4, PAX8 inh HTS 77*, MLL AF4-AF9 inh -3, GSIS activator -1 and PGC1a acetyl inh -15.
`COc1cc(/C=C/C(=O)OCC(=O)NC(=O)C2COc3ccccc3O2)ccc1OC(F)F` (centres undefined) gave XiGFP reactiv 0, EWS-Fli inh 0, PAX8 inh HTS 7, MLL AF4-AF9 inh -7, GSIS activator 45* and PGC1a acetyl inh 4.
Screening O=C(NCc1cccnc1)c1cccc(NS(=O)(=O)c2ccc(Br)cc2)c1 returned XiGFP reactiv 0, EWS-Fli inh 58*, PAX8 inh HTS 20, MLL AF4-AF9 inh -2 and GSIS activator -32.
For CCCCOc1ccc(C2=NNC(=O)CC2)cc1 the results were XiGFP reactiv 0, EWS-Fli inh -9, PAX8 inh HTS -45, MLL AF4-AF9 inh 3 and GSIS activator 45*.
`COc1ccccc1C(=O)Nc1nc2ccccc2[nH]1` gave XiGFP reactiv 0, EWS-Fli inh 92*, PAX8 inh HTS 129*, MLL AF4-AF9 inh 2 and GSIS activator 12.
Screening CCOC(=O)C1=NN(C(=O)Nc2cccc(C(F)(F)F)c2)C2C(=O)N(c3cccc(C(F)(F)F)c3)C(=O)C12 (centres undefined) returned GSIS activator 100* and PGC1a acetyl inh 7.
Screening CCOC(=O)Nc1ccc2c(c1)Sc1ccccc1N2C(=O)CCN1CCOCC1 returned GSIS activator 107* and PGC1a acetyl inh -5.
C[C@H](CO)N1C[C@H](C)[C@@H](CN(C)Cc2cncnc2)Oc2cc(C3=CCCC3)ccc2S1(=O)=O was read as XiGFP reactiv -1, EWS-Fli inh 5, MLL AF4-AF9 inh -1, GSIS activator -2 and PGC1a acetyl inh 5.
Cc1cc(C(=O)Nc2cccc3c2O[C@H](CN(C)C(=O)NC(C)C)[C@H](C)CN([C@@H](C)CO)C3=O)n(C)n1 was read as XiGFP reactiv 0, EWS-Fli inh 3, PAX8 inh HTS 4, MLL AF4-AF9 inh 0, GSIS activator 11 and PGC1a acetyl inh -3.
CCC(=O)N(C)C[C@@H]1Oc2ncc(C#CCc3ccccc3)cc2C(=O)N([C@H](C)CO)C[C@@H]1C was read as XiGFP reactiv -1, EWS-Fli inh -4, MLL AF4-AF9 inh -5, GSIS activator -12 and PGC1a acetyl inh 101*.
Screening COc1ccc(CCNC(=O)COC(=O)c2ccccc2NCCO)cc1OC returned XiGFP reactiv 0, EWS-Fli inh -8, PAX8 inh HTS -30, MLL AF4-AF9 inh -13, GSIS activator 83* and PGC1a acetyl inh 10.
`CN1CCN(C(=S)c2cn(Cc3ccccc3)c3ccccc23)CC1` gave XiGFP reactiv 0, EWS-Fli inh 6, PAX8 inh HTS 6, MLL AF4-AF9 inh 12 and GSIS activator -27.
For COc1ccc(-c2sc3ccc(N4CCOCC4)cc3c2C#CCCO)cc1 the results were XiGFP reactiv 0, EWS-Fli inh 13, PAX8 inh HTS 65*, MLL AF4-AF9 inh 3 and PGC1a acetyl inh -15.
Screening C[C@H](CO)N1C[C@H](C)[C@H](CN(C)C(=O)Nc2ccc3c(c2)OCO3)Oc2c(NC(=O)Nc3ccccc3)cccc2C1=O returned XiGFP reactiv -1, EWS-Fli inh -35, PAX8 inh HTS 72*, MLL AF4-AF9 inh 10, GSIS activator -8 and PGC1a acetyl inh 5.
`O=C(Nc1cccc(Br)c1)c1ccc2c(c1)SC1=NS(=O)(=O)CCN12` gave XiGFP reactiv 0, EWS-Fli inh 28, PAX8 inh HTS 88*, MLL AF4-AF9 inh -3, GSIS activator 11 and PGC1a acetyl inh -41.
Screening O=C([C@H]1[C@H](CO)[C@H]2Cn3c(ccc(-c4ccncc4)c3=O)[C@H]2N1CCC(F)(F)F)N1CCOCC1 returned XiGFP reactiv 0, EWS-Fli inh 4, PAX8 inh HTS 8, MLL AF4-AF9 inh -26 and GSIS activator -5.
Screening COc1cccc(C#Cc2ccc([C@H]3[C@@H](CO)N4C(=O)CN(C(=O)c5ccccc5)C[C@H]34)cc2)c1 returned XiGFP reactiv 0, EWS-Fli inh 1, PAX8 inh HTS -1, MLL AF4-AF9 inh -1, GSIS activator -30 and PGC1a acetyl inh -35.
CO[C@H]1CN(C)C(=O)c2cc(NC(=O)c3ccccc3F)ccc2OC[C@H](C)N(C)C[C@@H]1C was read as XiGFP reactiv 0, EWS-Fli inh -3, PAX8 inh HTS 2, MLL AF4-AF9 inh -1, GSIS activator 7 and PGC1a acetyl inh 5.
For OC(c1ccccc1)(c1ccccc1)C1CCN(CCCOc2cccc(OC(F)(F)F)c2)CC1 the results were XiGFP reactiv 0, EWS-Fli inh 15, PAX8 inh HTS 15, MLL AF4-AF9 inh 2 and GSIS activator 160*.
`Cc1ccc(S(=O)(=O)Nc2cccc3c2O[C@@H](CN(C)S(=O)(=O)c2ccc(F)cc2)[C@@H](C)CN([C@@H](C)CO)C3=O)cc1` gave XiGFP reactiv -1, EWS-Fli inh -1, PAX8 inh HTS -25, GSIS activator 14 and PGC1a acetyl inh 1.
For C[C@@H]1CN([C@H](C)CO)S(=O)(=O)c2ccc(C#Cc3ccccc3F)cc2O[C@@H]1CN(C)C the results were XiGFP reactiv 0, EWS-Fli inh -1, MLL AF4-AF9 inh 13, GSIS activator -4 and PGC1a acetyl inh 10.
